Results as given in ChEMBL document CHEMBL1122451, “Synthesis of 3,4-dihydro-4-oxoquinazoline derivatives as potential anticonvulsants” (J Med Chem, 1983).
Calls of active or inactive are those of the source.

Columns and labels:
Mus musculus [1] = test: Anticonvulsant activity in mice using sc Met seizure test;NA means inactive.; type: functional, organism-based
Procedure, shortened: (§1)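 Mice were dosed at 30, 100, 300 and 600 mg/kg, four per dose, and tested at 30 min and 4 h. Pentylenetetrazol was then given subcutaneously at its CD99. Protection means absence of even a threshold seizure (one clonic spasm of 5 s). ED50 was estimated graphically, some at peak-effect time or 4 h. Litchfield-Wilcoxon 95% limits apply where confirmed.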

Mus musculus [2] = species: Mus musculus; test: Anticonvulsant activity in mice using MES seizure test;NA means inactive.; type: functional, organism-based
Procedure, shortened: (§2)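 Mice were injected at 30, 100, 300 and 600 mg/kg, four per dose, and tested at 30 min and 4 h. Protection means abolition of the hindlimb tonic extensor component of the maximal electroshock seizure (60 Hz alternating current, 50 mA, 0.2 s, corneal electrodes). ED50 was estimated graphically. Confirmed values carry Litchfield-Wilcoxon 95% confidence limits.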

[3] = Anticonvulsant activity expressed as toxic dose in rotarod test (0.5 hr) in mice; type: toxicity, organism-based; conditions: mouse, in vivo
Procedure, shortened: (§3)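 Acute neurotoxicity in mice by rotorod test after injection at 30, 100, 300 and 600 mg/kg, read at 30 min and 4 h, four animals per dose. TD50 is the median neurotoxic dose, estimated graphically; where confidence limits are given they are 95% limits by the Litchfield-Wilcoxon method from additional ADD testing.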

Mus musculus [4] = test: Anticonvulsant activity expressed as toxic dose in rotarod test (0.5 hr) in mice;4 out of 4 mice died at 600 mg/kg; wild running and tonic extension convulsion at 300 mg/kg;NA means inactive.; type: ADME, organism-based; conditions: in vivo
Procedure, shortened: (§4)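 Mice, rotorod test of acute neurotoxicity at 0.5 h. Doses 30, 100, 300 and 600 mg/kg, four animals per dose, with positives assessed by four more observations. Median neurotoxic dose (TD50) was estimated graphically from combined ADD and in-house screening. Where confirmed by further ADD testing, 95% confidence limits were calculated by Litchfield-Wilcoxon.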

[5] = Anticonvulsant activity expressed as toxic dose in rotarod test (0.5 hr) in mice;Activity determined at time of peak effect (0.5 hr); type: ADME, organism-based; conditions: mouse, in vivo; procedure, shortened: as §3
Mus musculus [6] = test: Anticonvulsant activity in mice using sc Met seizure test;Activity determined at 4h.; type: functional
Procedure, shortened: (§5)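 Subcutaneous pentylenetetrazol at the CD99 convulsant dose was given to mice pretreated at 30–600 mg/kg, four per dose, with tests at 30 min and 4 h. Protection is the absence of even a threshold seizure (one clonic spasm episode of 5 s). ED50 is estimated graphically or determined at the time of peak effect; 95% limits are by Litchfield-Wilcoxon.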

Mus musculus [7] = test: Anticonvulsant activity in mice using MES seizure test;Compound is neurotoxic at 100 mg/kg.; type: functional, organism-based; parameters: dose 100 mg/kg
Mus musculus [8] = test: Anticonvulsant activity in mice using sc Met seizure test.; type: functional; procedure, shortened: as §1
Mus musculus [9] = species: Mus musculus; test: Anticonvulsant activity expressed as toxic dose in rotarod test (0.5 hr) in mice;NA means inactive.; type: ADME, organism-based; conditions: in vivo; procedure, shortened: as §4
Mus musculus [10] = test: Anticonvulsant activity in mice using MES seizure test;Compound is neurotoxic at 30 mg/kg dose.; type: functional, organism-based; parameters: dose 30 mg/kg
Mus musculus [11] = test: Anticonvulsant activity in mice using sc Met seizure test;Compound is neurotoxic at 5 mg/kg.; type: functional, organism-based; parameters: dose 5 mg/kg
Mus musculus [12] = species: Mus musculus; test: Anticonvulsant activity in mice using MES seizure test.; type: functional; procedure, shortened: as §2
Mus musculus [13] = test: Anticonvulsant activity in mice using MES seizure test;Compound is neurotoxic at 300 mg/kg dose.; type: functional, organism-based; parameters: dose 300 mg/kg
[14] = Anticonvulsant activity expressed as toxic dose in rotarod test (0.5 hr) in mice;Activity determined at the time of peak effect (0.5 hr) and value ranges from (126-147).; type: ADME, organism-based; conditions: mouse, in vivo; procedure, shortened: as §3
Mus musculus [15] = test: Anticonvulsant activity in mice using sc Met seizure test;Activity determined at the time of peak effect (1hr) and value ranges from (26-62).; type: functional; procedure, shortened: as §5
Mus musculus [16] = species: Mus musculus; test: Anticonvulsant activity in mice using MES seizure test;Activity determined at time of peak effect (0.5 hr) and value ranges from(48-55); type: functional
[17] = Anticonvulsant activity expressed as toxic dose in rotarod test (0.5 hr) in mice;Value ranges from(36-43).; type: ADME, organism-based; conditions: mouse, in vivo; procedure, shortened: as §3
Mus musculus [18] = test: Anticonvulsant activity in mice using sc Met seizure test;Activity determined at time of peak effect (0.5 hr) and value ranges from(12-20).; type: functional; procedure, shortened: as §5
Mus musculus [19] = test: Anticonvulsant activity in mice using sc Met seizure test;Activity is determined at 4h.; type: functional; procedure, shortened: as §5
Mus musculus [20] = species: Mus musculus; test: Anticonvulsant activity in mice using MES seizure test; determined at time of peak effect (0.5 hr); type: functional; procedure, shortened: as §2
[21] = Anticonvulsant activity expressed as toxic dose in rotarod test (0.5 hr) in mice;Activity determined at time of peak effect (0.5 hr) and value ranges from(47-65).; type: ADME, organism-based; conditions: mouse, in vivo; procedure, shortened: as §4
Mus musculus [22] = species: Mus musculus; test: Anticonvulsant activity in mice using MES seizure test;Activity determined at time of peak effect (0.5 hr) and value ranges from (48-56).; type: functional; procedure, shortened: as §2

With `Cc1nc2cccnc2c(=O)n1-c1cccc(C(F)(F)F)c1` the ED50 (Mus musculus [1]) was “inactive”, the ED50 (Mus musculus [2]) was “inactive” and the TD50 at 0.5 h [3] was 50 mg/kg.
For `Cc1cc2c(=O)n(-c3ccccn3)c(C)nc2c(C(=O)O)c1C`, the ED50 (Mus musculus [1]) was “inactive”, the ED50 (Mus musculus [2]) was “inactive” and the TD50 (Mus musculus [4]) was “Not Active”.
For `Cc1nc2cccnc2c(=O)n1-c1ccccc1C(F)(F)F`, the TD50 at 0.5 h [5] was 100 mg/kg, the ED50 (Mus musculus [6]) was 100 mg/kg and the ED50 (Mus musculus [7]) was “inactive”.
In the case of `Cc1cc2c(=O)n(-c3ccc(F)cc3)c(C)nc2c(C(=O)O)c1C`, the ED50 (Mus musculus [8]) is reported as 440 mg/kg, the ED50 (Mus musculus [2]) is reported as “inactive” and the TD50 (Mus musculus [9]) is reported as “Not Active”.
In the case of `COC(=O)c1c(C)c(C)cc2c(=O)n(-c3ccccc3C)c(C)nc12`, the ED50 (Mus musculus [8]) is reported as 600 mg/kg, the ED50 (Mus musculus [2]) is reported as “inactive” and the TD50 (Mus musculus [9]) is reported as “Not Active”.
With `Cc1nc2cccnc2c(=O)n1-c1ccc(Cl)cc1Cl` the ED50 (Mus musculus [10]) was “inactive” and the ED50 (Mus musculus [11]) was “inactive”.
In the case of `COC(=O)c1c(C)c(C)cc2c(=O)n(-c3ccc(F)cc3)c(C)nc12`, the ED50 (Mus musculus [8]) is reported as 440 mg/kg, the ED50 (Mus musculus [12]) is reported as 600 mg/kg and the TD50 (Mus musculus [9]) is reported as “Not Active”.
In the case of `Cc1ccccc1-n1c(C)nc2ncccc2c1=O`, the ED50 (Mus musculus [13]) is reported as “inactive”, the TD50 at 0.5 h [14] is reported as 137 mg/kg and the ED50 (Mus musculus [15]) is reported as 40 mg/kg.
`Cc1ccccc1-n1c(C)nc2cccnc2c1=O` showed an ED50 (Mus musculus [16]) of 52 mg/kg, a TD50 at 0.5 h [17] of 40 mg/kg and an ED50 (Mus musculus [18]) of 16.5 mg/kg.
In the case of `COC(=O)c1c(C)c(C)cc2c(=O)n(-c3ccccc3F)c(C)nc12`, the ED50 (Mus musculus [1]) is reported as “inactive”, the ED50 (Mus musculus [2]) is reported as “inactive” and the TD50 at 0.5 h [3] is reported as 280 mg/kg.
In the case of `Cc1nc2cccnc2c(=O)n1-c1ccc(C(F)(F)F)cc1`, the ED50 (Mus musculus [13]) is reported as “inactive”, the ED50 (Mus musculus [19]) is reported as 90 mg/kg and the TD50 at 0.5 h [3] is reported as 170 mg/kg.
With `COC(=O)c1c(C)c(C)cc2c(=O)n(-c3cccc(F)c3)c(C)nc12` the ED50 (Mus musculus [8]) was 430 mg/kg, the ED50 (Mus musculus [2]) was “inactive” and the TD50 at 0.5 h [3] was 540 mg/kg.
For `COC(=O)c1c(C)c(C)cc2c(=O)n(-c3ccccn3)c(C)nc12`, the ED50 (Mus musculus [1]) was “inactive”, the TD50 (Mus musculus [9]) was “Not Active” and the ED50 (Mus musculus [20]) was 52 mg/kg.
In the case of `Cc1ccccc1-n1c(C)nc2ccccc2c1=O` [METHAQUALONE], the TD50 at 0.5 h [21] is reported as 55 mg/kg and the ED50 (Mus musculus [22]) is reported as 52 mg/kg.
